In publication PMC11850876 (Scientific Reports, 2025):
Read-outs that look alike come from different tables or passages of the source.

What was measured:
[1] = DPPH radical scavenging assay; conditions: read-out: DPPH radical scavenging IC50 ± SD; DPPH 0.1 mM in MeOH, 60 min, 517 nm
In short: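 Each test compound was prepared at 1.0 mg/mL in DMSO and mixed 1:1 by volume with 0.1 mM DPPH in MeOH. The mixture was kept in the dark at RT for 60 min. Absorbance was read at 517 nm against a DPPH control. % scavenging = (Abs control − Abs sample)/Abs control × 100.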

[2] = test system: healthy human breast epithelial (MCF-10 A) cell line; assay: MTT cytotoxicity assay, MCF-10 A; assay type: cell-based
In short: (§1)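 Cells came from the Pasteur Institute, Tehran, and were seeded at 5 × 10^4 cells/well. After 24 h, four concentrations of test compound were added in triplicate, with medium-only and 0.5% DMSO controls. Exposure was 48 and 72 h. MTT formazan was dissolved in DMSO and read at 570 nm. IC50 was taken from % inhibition (mean ± SD, n=3). SI = IC50 MCF-10 A / IC50 MCF-7.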

[3] = test system: MCF-7 breast cancer cell line; assay: MTT cytotoxicity assay, MCF-7; assay type: cell-based, human; conditions: for IC50: Homo sapiens; for Selectivity Index (SI) 48 h: IC50 MCF-10 A / IC50 MCF-7, 48 h; for Selectivity Index (SI) 72 h: IC50 MCF-10 A / IC50 MCF-7, 72 h
In short: as §1

[4] = 48 h, read-out: IC50 ±SD MCF-10 A 48 h
[5] = 72 h, read-out: IC50 ±SD MCF-10 A 72 h
[6] = MCF7, 48 h, read-out: IC50 ±SD MCF-7 48 h
[7] = MCF7, 72 h, read-out: IC50 ±SD MCF-7 72 h

Row | Compound | IC50 [1] [µM] | IC50 [2, 4] [µM] | IC50 [2, 5] [µM] | IC50 [3, 6] [µM] | IC50 [3, 7] [µM] | Selectivity Index (SI) 48 h [3] | Selectivity Index (SI) 72 h [3]
1 | NS(=O)(=O)c1ccc(/N=N/c2ccc(O)c(/C=N/c3ccc(O)cc3)c2)cc1 [Compound 3a, 4-((E)-(4-hydroxy-3-((E)-((4-hydroxyphenyl)imino)methyl)phenyl)diazenyl)benzenesulfonamide] | 13.2 ± 0.74 | 11.18 ± 0.012 | 1.98 ± 0.002 | 10.9 ± 0.005 | 9.49 ± 0.012 | 1.02 | 0.20
2 | NS(=O)(=O)c1ccc(/N=N/c2ccc(O)c(/C=N/c3ccccc3O)c2)cc1 [Compound 3c, 4-((E)-(4-hydroxy-3-((E)-((2hydroxyphenyl)imino)methyl)phenyl)diazenyl)benzenesulfonamide] | 13.6 ± 0.95 | 16.82 ± 0.01 | 2.23 ± 0.001 | 21.16 ± 0.014 | 9.26 ± 0.002 | 0.79 | 0.24
3 | COc1ccc(/N=C/c2cc(/N=N/c3ccc(S(N)(=O)=O)cc3)ccc2O)cc1 [Compound 3f, 4-((E)-(4-hydroxy-3-((E)-((4-methoxyphenyl)imino)methyl)phenyl)diazenyl)benzenesulfonamid] | 14 ± 1.45 | 11.01 ± 0.016 | 2.67 ± 0.009 | 8.94 ± 0.013 | 7.62 ± 0.018 | 1.23 | 0.35
4 | NC(=S)N/N=C/c1cc(/N=N/c2ccc(S(N)(=O)=O)cc2)ccc1O [Compound 3j, 2-((E)-2-hydroxy-5-((E)-(4-sulfamoylphenyl)diazenyl)benzylidene)hydrazine-1-carbothioamide] | 12.4 ± 0.55 | 17.43 ± 0.019 | 11.26 ± 0.008 | 6.52 ± 0.007 | 5.27 ± 0.006 | 2.67 | 2.13
5 | COc1cccc2c1C(=O)c1c(O)c3c(c(O)c1C2=O)C[C@@](O)(C(=O)CO)C[C@@H]3O[C@H]1C[C@H](N)[C@H](O)[C@H](C)O1 [Doxorubicin, reference compound] | – | 13.2 ± 0.1 | 2.85 ± 0.1 | 3.42 ± 0.1 | 0.68 ± 0.1 | 3.86 | 4.20
6 | O=C1O[C@H]([C@@H](O)CO)C(O)=C1O [ascorbic acid, reference compound] | 13.6 ± 0.38 | – | – | – | – | – | –
